This sample holds only a part of the variants without activity.
B1: tRNA (parent)
chain: GUUCCGUUGGCGUAAUGGUAACGCGUCUCCCUCCUAAGGAGAAGACUGCGGGUUCGAGUCCCGUACGGAACG

Variants of: B1
Test: yeast fitness relative to wild type (ratio to wild type); higher = fitter; tRNA-Arg(CCU), competitive growth, 37 C, YPD
Method in brief: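 Start and end populations of a pooled competition were compared by 100-nucleotide paired-end sequencing of gene amplicons. The Saccharomyces cerevisiae strains carried tRNA-Arg(CCU) gene variants at the native genomic locus, synthesised with a 3% per-site mutation rate at 69 sites, and competed in YPD at 37°C for 24 hours in six parallel replicates. Darwinian fitness relative to wild type was based on the change in genotype frequencies. Genotypes required ≥ 100 starting reads, and estimates < 0.5 were set to 0.5.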

Variant | yeast fitness
GUUCCGUUGGCGUAAUGGUAACGCGUCUCCCUACUAAGGAGAAGAGUGCGGGUUCGAGUUCCGUACGGAACG [C33A C46G C60U] | 0.76
GUUCCGUUGGCGUAAUGGUAACGAGUCUCCCUCCUAAGGAGAAGACUGCGGGUUCGAGUCUCGUACAGAACG [C24A C61U G67A] | ≤ 0.5
GUCCCGUUGGCGUAAUGGUAACGCGUCUCCCUCCCAAGGAGAAGACUGCGGGUUCGGGUCCCGUACGGAACG [U3C U35C A57G] | 0.541
GUUCCGUUGGCGUAAUGGUAAUGCGUCUCCCUCCUAAGGUGAAGACUACGGGUUCGAGUCCCGUACGGAACG [C22U A40U G48A] | ≤ 0.5
GUUCCGUUGGCGUAAUGGUAACGCGUCUCCCUCCUAAGGAGAAGACUGCGGGUUCGAGUCCCGUGCGUAACG [A65G G68U] | 0.809
GUCCCGUUGGCGUAAUGGUAACGCGUCACCCUCCCACGGAGAAGACUGCGGGUUCCGGUCCCGUACGUAACG [U3C U28A U35C A37C G56C A57G G68U] | ≤ 0.5
GUUCCGUUGGCGUAAUUGUAACGUGUCUCCCUCCUAAGGAGAAGACUGCGGGUUCGAGUCCCGUACGGAACG [G17U C24U] | 0.84
GCUCCGUUGGCGUAAUGGUAACGCGUUUCCCUCCUAAGGAGAGGACUGCGGGUUCGAGUCCCGUACGGAACG [U2C C27U A43G] | 0.593
GUUCCGUUGGCGUAAUGGUAACGCGUCUCCUUCCUAAGGCGAAGACUGUGGAUUCGAGUCCCGUACGGAACG [C31U A40C C49U G52A] | ≤ 0.5
GUUCCGUUGGAGUAAUGGUAACGCGUCUCCCUCCUAAGGAGAAGACUGCGGGUUCGAGUCCGGUACGGAUCG [C11A C62G A70U] | 0.542
GUUCCGUUGGCGUAAUGGUAACGCGUCUCCCUCCUAAGGAGAAGACUGCGGGUUCCACUCCCGUAUGGAACG [G56C G58C C66U] | 0.625
GUUCCGUUGGCGUAAUCCUAACGCGUCUCCCUCCUAAGGAGAAGACUGCGGGUUCGAGUCCCCCACGGAACG [G17C G18C G63C U64C] | ≤ 0.5
GUUCCGUUGGCGUAAUGGUAACGCGUCUCCCUCCUAAGGCGACGACUGCGGGUUCGAGUCCCGUACGGAACG [A40C A43C] | 1.04
GUUCCGUUGGCGUAAUGGUAACACGUUUCCCUCCUAUGGAGAAGACUGCGGGUUCGAGUCCCGUACGGAACG [G23A C27U A37U] | 0.58
GUUCUGUUGGCGUAUUGGUCACGCGUCUCCCUCCUAAGGAGAAGACUGCGGGUUAGAGUCCCGUACGGAACG [C5U A15U A20C C55A] | ≤ 0.5
GUUCCGUAGGCGUAAUGGUAACGCGUAUCCCUCCUAUGGAGAAGACUGCGGGUUCGUGUCCCGUACGGAACG [U8A C27A A37U A57U] | ≤ 0.5
GUUCCGCUGGCGUAAUGGUAACGCGUCUCCCUCCUAAGGAGAAGACUGCGGGUUCGAGCCCCGUACGGAACG [U7C U59C] | 0.846
GUUCCGUUGGCGUAAAGGUAACGCGUGUCCCUCCUAAGGAGUAGACUGCGGGCUCGAGUCCCGUACGGAACG [U16A C27G A42U U53C] | ≤ 0.5
GUUCCGUUGAGGUAAUGGUAACGCGUCACCCUUCUAAAGAGAAGACUGUGGGUUCGAGUCCCGUACGGAACG [G10A C11G U28A C33U G38A C49U] | ≤ 0.5

Variant | yeast fitness
GUUCCGUUGGCGUAAUGGUAACGCGUCUCCCUCCUAAGGAGAAGUCUGCGGCUUCGAGUCCCGUACGGAACG [A45U G52C] | 0.642
GUUCCGUUGGCGUAAUGAUAACGCGUCUCCCUCCUAAGGGGAAGACUGCGGGUUCGAGUCCCGUACGGAACG [G18A A40G] | 0.74
GUUCCGUUGGCGUAAUGGUAACGCGUCUCCCUCCUAAGGAGUAGUCUGCGGGUUCGAGUCCCGUACGGAACG [A42U A45U] | 1.09
GUUCCGUUGGCGUAAUGGUACCGCGUCUCCCUCCUAAGGAGAAGACUGCGGGUUCGAGUCCUGUAUGGAACG [A21C C62U C66U] | 0.533
GUUCCGUUGGCGUAAAGGUAACGCGUCUCCCUCCUAGGGAGAAAACUGCGGGUUCGAGUCCCGUACGGUACG [U16A A37G G44A A69U] | ≤ 0.5
GUUCCGUUGGCGUAAUGGUAACCCGUCUCCCUCCUAAGGAGAAGACUGCGGGUUCAAGUCCCGUACGGAACG [G23C G56A] | 0.566
GUUCCGUUGGCGUAAUGGUAACCAGUCUCGCUCCUAAGGUGAAGACAGCGCGUUCGAGUCCCGUACGGAACG [G23C C24A C30G A40U U47A G51C] | 0.506
GUUCCGUUGGCGUAAUGGUAACGCGUCUCCCUCCUAAGGAGAAGACUGCGGGUUCGAGGCCCGUUCGGAACG [U59G A65U] | 0.917
GUACCGUUGGCGUAAUGGUAACGCGUCUCCCUCAUAAGGAGAAGACUGUGGGUUGGAGUCCCGUACGGAACG [U3A C34A C49U C55G] | ≤ 0.5
GUUCCGUAGGUGUAGUGGUAACGCGUCUCCCUCCUAAGGAGAAGACUGCGGGUUCGAGUCCCCUACGGAACG [U8A C11U A15G G63C] | ≤ 0.5
GUUCCGUUGGCGUAAUCGUAACGCGUCUCCCUCCUAAGCAGAAGACUGCGGGUUCGAGUCCCAUACGGAACG [G17C G39C G63A] | ≤ 0.5
GUUCCGUUGGCGUAAUGGUAACGCCUCUCCCUCCUAAGGAGCAGACUGCGGGUUCGAGUCUCGUACGGAACG [G25C A42C C61U] | ≤ 0.5
GUUCCGUUGGCGUAAUGGUAAAGCGUCUCCCUCCUAAGGAGAAGACUGCGGGUUCGAGCCCCGUACGGAACG [C22A U59C] | 0.814
GUUCAGUUGGCGUAUUGGUAACGCGUCUCCGUCCUAAGAAGAAGACUGCGGGUUCGAAUCCCGUACAGAACG [C5A A15U C31G G39A G58A G67A] | 0.558
GUUCCGUUGGCGUAAUGCUAACGCGUCUCCCUCCUAAAGAGAUGGCUGCGGGUUCGGGCCCCGUACGGAACG [G18C G38A A43U A45G A57G U59C] | ≤ 0.5
GUUCCGUUGGCGUAGUGGUCACGCGUCUCCCUCCUAAGGAGAAGACUGCGGGUACGAGUCCCGUACGGAACG [A15G A20C U54A] | ≤ 0.5
GUUCCGCUGGCGUAAUGGUAACGCGUCUCCCUCCUAAGGAGGAGACUGCGGGUCCGAGUCCCGUACGGAACG [U7C A42G U54C] | 0.549
GUUCCGUUGGCGUAAUGGUAACGCGUCUCCCUGCUAACGAGAAGAAUGCGGGUUCGAGUCCCGUACGGAACG [C33G G38C C46A] | 0.551
GUUCCGUUGGCGUAUUGGUAAUGCGUCUCCCUCCUAAGCAGAAGACUGCGGGUUCGAGUCCCGUACGGAACG [A15U C22U G39C] | ≤ 0.5
